A short description of data set [1]: In vitro solubility in aqueous buffered solutions and biorelevant media. Conditions: for solubility at 24 h: thermodynamic from solid. The data set is classed as physicochemical. In short, it runs like this: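 Crystalline succinate salt of test compound (~763 mg, ~600 mg free-form equivalent) added to 250 mL of 50 mM aqueous buffer (HCl/KCl pH 2.0, acetate pH 4.5, phosphate pH 6.8 or 7.5) or FaSSIF v1 (pH 6.5, 3 mM taurocholate, 0.75 mM lecithin) or FeSSIF v1 (pH 5.0, 15 mM bile salt). Held at 37 ± 1°C with magnetic stirring. Liquid separated at 24 h and assayed by HPLC. Top tested level 2.4 mg/mL; triplicate, mean reported.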

A further data set is described as follows: pKa. It is filed as physicochemical.
The nature of data set [2]: Food effect study A2103, single-dose PK in healthy volunteers. Particulars: single 600 mg dose. It is filed as in vivo, human.

Consider `CN(C)C(=O)c1cc2cnc(Nc3ccc(N4CCNCC4)cn3)nc2n1C1CCCC1` [Ribociclib], for which, in data set [1] (acidic media), the solubility was ≤ 200000 µg/mL. The solubility at 24 h was > 2400 µg/mL in data set [1] (aqueous buffered solution, 37 °C, pH 2, aqueous buffer); > 2400 µg/mL in data set [1] (biorelevant medium FaSSIF v1, 37 °C, pH 6.5, fassif); > 2200 µg/mL in data set [1] (biorelevant medium FeSSIF v1, 37 °C, pH 5, fessif). The pKa in “pKa” (pKa1 (base)) came to 8.6; in the data set “pKa” (pKa2 (base)), 5.5. This compound also showed a half-life in data set [2] (both, human, plasma, oral, 600 mg, T1/2, Geo-mean (CV% Geo-mean), fed state (high-fat, high-calorie meal)) of 33.6 h. Also, the “Tmax fed minus fasted, difference of the medians (90% CI)” value in data set [2] is reported as 1 (–2, 8) h.

Broadly, the solubility is the dissolved amount per volume that the medium holds. The term pKa denotes the negative logarithm of the acid dissociation constant. The low end stands for a stronger acid or weaker base, the high end for a weaker acid or stronger base. In general, half-life refers to how long it takes for the measured level to halve. The low end stands for fast loss, the high end for slow loss.

These data come from publication PMC6099197 (Clinical Pharmacology and Therapeutics, 2017).
